DAX1 inh-1: DAX1 (NR0B1) inhibition, primary screen. HEK293T StAR-luciferase reporter, SF-1/DAX-1 repression relief. inhibition, % at 6.8 µM. actives 1.1% (n = 370,000). AID 652010;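 active = inhibition above the mean over all tested compounds plus 3 SD, cut at about 3.6% in these data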;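 note: 0% = DAX-1 cells with DMSO and 100% = cells lacking DAX-1 with DMSO; higher inhibition means more luminescence from relief of DAX-1 repression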
GASC-1 inh: inhibitors of human GASC-1 (JMJD2C) demethylase; GST-JMJD2C(1-420) H3K9me3 demethylation, DELFIA europium; inhibition, % at 2.35 µM; actives 0.069% (n = 330,000);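 active = more than half of a compound's replicate wells show inhibition beyond 50%, single wells judged on their own value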;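 note: signal counts dimethyl H3K9 product captured on neutravidin plate; 0% = median of DMSO wells and 100% = 0.3 times that DMSO median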
Target sequence (Q9H3R0 1-420 limits assumed): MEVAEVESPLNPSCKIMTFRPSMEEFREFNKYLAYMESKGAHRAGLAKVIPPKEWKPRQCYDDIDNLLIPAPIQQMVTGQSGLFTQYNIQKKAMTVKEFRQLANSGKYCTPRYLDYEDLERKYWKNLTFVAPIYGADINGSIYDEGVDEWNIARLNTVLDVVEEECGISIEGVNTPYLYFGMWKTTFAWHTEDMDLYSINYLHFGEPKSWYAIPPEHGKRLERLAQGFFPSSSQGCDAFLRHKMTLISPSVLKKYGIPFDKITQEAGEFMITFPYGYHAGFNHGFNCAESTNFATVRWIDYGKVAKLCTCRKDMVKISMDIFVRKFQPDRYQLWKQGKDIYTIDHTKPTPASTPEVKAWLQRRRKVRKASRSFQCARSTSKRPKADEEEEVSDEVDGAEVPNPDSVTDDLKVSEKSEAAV
NR2E3 ag-1: agonists of human NR2E3 nuclear receptor; actives 0.35% (n = 360,000); CHO-S Gal4-NCOR/VP16-NR2E3 two-hybrid, luciferase; inhibition of corepressor binding, % at 3.98 µM; Q9Y5X4;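 active = inhibition above the mean of all tested compounds plus 3 SD, cut at about 70% in these data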;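 note: 0% = DMSO with NR2E3 transfected cells and 100% = cells lacking NR2E3 construct; higher means lower luciferase signal from less NR2E3 corepressor binding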
SMARCA2 activ: SMARCA2 function activation, primary screen. MG213 cells, MMTV-luciferase reporter, dexamethasone, overnight. activation, % at 9.1 µM. actives 1% (n = 370,000). AID 652017; in the data active = activation above about 7.8%;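 note: 0% = vehicle wells and 100% = reference activator wells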
NR2E3 ag-2: agonists of human nuclear receptor NR2E3; GST-NR2E3/biotin-RetCOR TR-FRET, 1536-well; inhibition of corepressor binding, % at 4.78 µM; actives 0.12% (n = 320,000);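 active = percent inhibition above the cutoff of mean plus 3 SD of all tested compounds, set per screening campaign, cut at about 20% in these data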;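 note: 0% = DMSO wells and 100% = biotin wells as full block of FRET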
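Assay system: NR2E3–RetCOR corepressor complex. Quantity: 1.35 nM GST-NR2E3. Buffer or medium: pH 7.5 Tris-based buffer. Reagent: biotinylated RetCOR corepressor at 7 nM final. Schedule: 5 h at 4 °C. Detection: TR-FRET, emission read at 617 and 671 nm. Replicates: one well per compound, singlicate testing.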
DAX1 inh-2: NR0B1 (DAX1) inhibition. P51843. HEK293 Gal4-DAX1 luciferase reporter, luminescence. inhibition, % at 6.75 µM. actives 0.99% (n = 340,000). AID 504766;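 active = inhibition above the mean over all tested compounds plus 3 SD, cut at about 4.2% in these data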;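 note: 0% = DAX1-transfected cells with DMSO and 100% = empty-vector control cells with DMSO; inhibition shows as a rise in luminescence from relieved DAX1 repression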
Target sequence (P51843 207-470 limits assumed): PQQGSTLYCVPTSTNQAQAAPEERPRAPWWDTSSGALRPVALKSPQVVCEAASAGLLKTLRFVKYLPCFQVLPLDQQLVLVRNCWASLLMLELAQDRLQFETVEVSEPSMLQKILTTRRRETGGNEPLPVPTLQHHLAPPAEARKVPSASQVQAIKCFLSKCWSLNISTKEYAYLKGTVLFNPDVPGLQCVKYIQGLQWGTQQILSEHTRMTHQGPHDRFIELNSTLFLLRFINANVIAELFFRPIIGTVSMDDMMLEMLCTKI
An asterisk follows results filed as active; . = not tested or not shown. Hits are enriched below; roughly 3.2% of the tested compounds scored in any of these assays.

SMILES | DAX1 inh-1 | GASC-1 inh | NR2E3 ag-1 | SMARCA2 activ | NR2E3 ag-2 | DAX1 inh-2
Nc1cc2nn(-c3ccccc3)nc2cc1Cl | 4.4* | 23 | -181 | 3 | . | 2
CCOc1ccc(C(=O)N2CCCC2)cc1 | 0 | 31 | -2 | -2 | 1 | -1
COc1cc(OC)c(OC)cc1/C=C1\Oc2cc(OCC(=O)N3Cc4ccccc4C[C@H]3C(=O)O)ccc2C1=O | . | 26 | -22 | . | 1 | 4.5*
Cc1ccc(C2NNC(=O)C2NC(=O)c2ccccc2)cc1 (stereo not drawn) | 1 | -6 | -119 | 5 | 0 | 4.5*
C/C(=N\NC(=S)NC1CCCCC1)c1ccc(O)cc1 | 0 | 5 | 0 | 4 | 3 | 0
Cc1ccc2c(c1)N(CCCC(=O)N(C)Cc1ccccc1F)C(=O)CO2 | 0 | . | . | 7 | . | .
Nc1c(C(=O)Nc2ccc(Cl)cc2)sc2nc(N3CCOCC3)c3c(c12)CCCC3 | 0 | 1 | -26 | 1 | 10 | 0
Cc1nnsc1C(=O)NC1CCCc2c1cnn2-c1cc(F)cc(F)c1 (stereo not drawn) | -1 | 4 | 4 | -1 | -1 | 0
COc1ccc(C(=O)C2(C(=O)NC3CCCC3)CC(c3ccccc3C(F)(F)F)=NO2)cc1 (stereo not drawn) | 0 | . | . | -1 | . | .
COC(=O)C[C@@H]1CC[C@@H]2[C@@H](COc3ccc(NC(=O)c4ccc(F)cc4)cc3C(=O)N2C)O1 | -1 | . | . | -4 | . | .
O=S1(=O)C=CCN1Cc1cn(Cc2ccc(F)cc2)nn1 | 1 | . | . | 3 | . | .
Cc1nn(-c2ccccc2)c(C)c1/C=N/NC(=O)c1[nH][nH]c(=O)c1C | 1 | . | . | -1 | . | .
COC(=O)c1sccc1NC(=O)c1ccc(C)cc1 | 0 | 4 | -2 | -4 | 3 | 1
CCc1nnc(NC(=O)c2ccc3c(=O)n4c(nc3c2)CCC4)s1 | 4.4* | . | -102 | 2 | . | 4.2*
COC(=O)[C@H](C(C)C)N(CCc1cn(Cc2ccc(C)cc2)nn1)S(=O)(=O)c1ccc(F)cc1Br | 0 | . | . | -3 | . | .
COC(=O)c1nnn(-c2nonc2N)c1CN1CCCC1 | 0 | 2 | 5 | 0 | 0 | 4.4*
Cc1cc(NC(=O)Nc2ccc(Cl)c(Cl)c2)n(-c2ccccc2)n1 | 0 | 23 | -30 | -3 | 0 | 4.8*
COC(=O)C[C@@H]1CC[C@@H]2[C@@H](COc3ccc(NC(C)=O)cc3C(=O)N2C)O1 | 0 | . | . | -1 | . | .
COc1ccc(/C=C/C(=O)NC(=S)N2CCN(c3ccccc3OC)CC2)cc1 | 1 | -5 | -39 | -2 | 1 | 5.5*
CC(Oc1ccc(Cl)cc1Cl)C(=O)NNC(=O)c1ccncc1 (stereo not drawn) | 0 | -18 | 12 | 4 | 1 | 4.8*
COc1ccc(COC(=O)c2cc(S(=O)(=O)N3CCCCC3)ccc2N2CCOCC2)cc1 | -1 | -19 | -17 | 2 | -1 | -1
Brc1ccc(-c2noc(CCc3ccccc3)n2)cc1 | 1 | 7 | -31 | 1 | -1 | 4.7*
CS(=O)(=O)Nc1ccc(C(=O)Nc2ccccc2Cl)cc1 | 0 | -24 | -4 | 3 | -1 | .
O=C(Nc1nc2ccccc2n1CCN1CCCCC1)c1ccc(Cl)cc1 | . | 3 | . | . | 2 | .
CCOCCCNC(=O)/C(C#N)=C/c1ccc(-c2ccc(S(=O)(=O)N3CCOCC3)cc2)o1 | . | -12 | -20 | . | -5 | -1
SMILES | DAX1 inh-1 | GASC-1 inh | NR2E3 ag-1 | SMARCA2 activ | NR2E3 ag-2 | DAX1 inh-2
COC(=O)c1cc(-c2ccc(C)c3ccccc23)c(=O)n2c1CCC2 | 0 | . | . | 0 | . | .
Cc1cc2c(c(C)c1CCO)C(=O)[C@H](C)C2 | 1 | . | -2 | 0 | . | 4.7*
Cc1ccc2c(c1)c1c3n2CCN(CC#N)C3CCC1 (stereo not drawn) | 1 | -2 | -22 | -2 | 2 | 6.5*
COCCOC(=O)c1[nH]c2c(c1C)C(=O)CC(c1ccco1)C2 (stereo not drawn) | 3 | 21 | -43 | -1 | 0 | -1
O=c1cc(-c2ccccc2)nc(/C=C/c2ccccc2)[nH]1 | 0 | -8 | -6 | -1 | 1 | 5.6*
CNC(=O)CSc1nc2sccc2c(=O)n1-c1ccccc1 | 0 | -4 | 8 | 2 | 4 | 4.6*
CCc1cc(C(=O)Nc2nc(-c3ccccn3)cs2)sc1C | -1 | -2 | 34 | 3 | 3 | 6.7*
Cc1ccc(S(=O)(=O)Nc2cc(C(=O)O)ccc2N2CCC(C)CC2)cc1C | 1 | . | . | 2 | . | .
Cc1cccc(-c2cccc3c4c([nH]c23)[C@@H]2C[C@H](N(C)C(=O)c3ccccc3C)[C@H]([C@H](C)O)CN2CC4)c1 | -1 | . | . | 4 | . | .
COc1cccc(-c2noc(-c3cccnc3)n2)c1 | 3 | -2 | -108 | 5 | -2 | 4.2*
O=C(O)Cn1c2ccccc2c2nc3ccccc3nc21 | . | . | -165 | . | . | 4.9*
Cc1cc(NC(=O)CSc2nnc(-c3ccc4c(c3)OCCO4)o2)no1 | 3.9* | 8 | -78 | 6 | 4 | -1
CC(C)(C)C(=O)OC12CCCN(C1)/C(=C/c1cccnc1)C2 (stereo not drawn) | -1 | . | . | -5 | . | .
CCCCS(=O)(=O)N1C2=NC3=C(C(=O)N(CCOC)C3=O)C3N(C)c4ccccc4[C@]23C[C@H]1CO (stereo partly drawn) | 0 | . | . | -4 | . | .
CCC(=O)N[C@@H]1C[C@@H]2O[C@@H](CO)CC[C@@H]2O[C@@H]1CCc1ccc(-c2cccc(OC)c2)cc1 | -1 | . | . | -3 | . | .
COc1ccc(Nc2cnn(-c3nc4ccccc4s3)c(=O)c2Cl)cc1 | 0 | -4 | -71 | 12* | -6 | 0
COc1ccc(-c2nc(-c3cccc(C)c3)no2)cc1OC | . | -18 | -94 | . | 1 | 0
Cc1ccc(NS(=O)(=O)c2ccc3c(c2)n(C)c(=O)n3C)c(C)c1 | 0 | 3 | 14 | -1 | 0 | 1
O=C(N/N=C/c1ccccc1[N+](=O)[O-])c1cnccn1 | 1 | 0 | -60 | 1 | -3 | 4.3*
CN(C)CC[n+]1ccc(C(=O)c2ccccc2)cc1 | 0 | -7 | -10 | -3 | 2 | 5.1*
Cc1cccc(C)c1N1C(=O)c2ccccc2NC(=O)C1C(=O)NCCc1ccccc1 (stereo not drawn) | -1 | . | . | -1 | . | .
CCC(=O)Nc1ccc2oc(-c3cccc(C)c3)nc2c1 | 4.2* | . | -133 | 0 | 1 | -3
Cc1cc(C)nc(N/N=C/c2ccccc2)n1 | . | 9 | -41 | . | -1 | 0
O=[N+]([O-])c1cccnc1N1CCCCC1 | 0 | -5 | 1 | -3 | 2 | 0
CCCCCCCCN1C(=O)[C@@H](CC(=O)N2CCOCC2)C[C@@]2(C(=O)OC)C1=C[C@H](COCc1ccccc1)O[C@@H]2C | -1 | . | . | 0 | . | .

Screens from PubChem BioAssay.
